Experimental data taken from ChEMBL document CHEMBL3259569 (J Med Chem, 2014).
The source made the active and inactive calls. No cut-off for these calls is given here.

How the values were obtained:
[1] = test system: Mus musculus; test: Toxicity in ICR mouse assessed as change in body weight at 400 to 1000 mg/kg, po treated for 7 days measured for 1 week; type: organism-based; parameters: dose 400-1000 mg/kg, route oral; conditions: in vivo, 168 h
In short: (§1)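 ICR mice fasted overnight, then given vehicle (0.2 mL/20 g) or compound orally at 400, 600 or 1000 mg/kg (n = 10/group) daily for 7 days, then monitored 1 week; weighed daily for 1 week, then twice weekly; 2/10 deaths defines toxic dose.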

[2] = test system: Mus musculus; test: Toxicity in ICR mouse at 400 to 1000 mg/kg, po treated for 7 days measured for 1 week; type: organism-based; parameters: dose 400-1000 mg/kg, route oral; conditions: in vivo, 168 h; in short: as §1
[3] = Half life in ICR mouse at 10 mg/kg, po by LC-MS/MS analysis; type: ADME, organism-based; parameters: dose 10 mg/kg, route oral; conditions: in vivo
[4] = Tmax in ICR mouse at 10 mg/kg, po by LC-MS/MS analysis; type: ADME, organism-based; parameters: dose 10 mg/kg, route oral; conditions: in vivo
[5] = Oral bioavailability in ICR mouse at 10 mg/kg by LC-MS/MS analysis; type: ADME, organism-based; conditions: in vivo
[6] = Cytotoxicity against human HONE1 cells by MTT assay; type: functional, cell-based
[7] = target: Histone deacetylase (Homo sapiens) (UniProt Q13547+O15379+Q9UBN7+Q92769+Q9UQL6+Q8WUI4+Q9BY41+Q96DB2+P56524+Q9UKV0+Q969S8); conditions: HCT-116, 1 uM

half-life [3]: 2.4 h | Tmax [4]: 0.3 h | bioavailability [5]: 33% | inhibition [7]: inactive
Compound: O=C(/C=C/c1cccc(S(=O)(=O)n2ccc3cccnc32)c1)NO
Activity [1]: Non-toxic | Activity [2]: Non-toxic | IC50 [6]: 1200 nM
